Laboratory results as given in ChEMBL document CHEMBL1828500, “Synthesis and biological evaluation of dihydroindeno and indeno [1,2-e] [1,2,4]triazolo [3,4-b] [1,3,4]thiadiazines as antimicrobial agents” (2011).
Values after ≈ are worked out from the molar mass of the structure shown. Active and inactive are the calls of the source. The rule behind the calls is not given here.

Experiments:
Assay type in all cases: functional
Staphylococcus aureus [1] = assay: Antibacterial activity against Staphylococcus aureus MTCC 96 at 2 mg/ml after 24 hrs by agar well diffusion method; conditions: MTCC 96, 24 h, read-out: DIZ
In short: (§1)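 Cultures adjusted to 0.5 McFarland and left 15 min on agar for adsorption. 8 mm wells bored and loaded with compound at 2.0 mg/mL in DMSO. Incubated 37 °C for 24 h. Growth-inhibition zone diameter (mm) read with a zone scale and reported as the average. DMSO served as negative control and ciprofloxacin as positive control.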

Bacillus subtilis [2] = assay: Antibacterial activity against Bacillus subtilis MTCC 121 at 2 mg/ml after 24 hrs by agar well diffusion method; conditions: MTCC 121, 24 h, read-out: DIZ; in short: as §1
Escherichia coli [3] = assay: Antibacterial activity against Escherichia coli MTCC 1652 at 2 mg/ml after 24 hrs by agar well diffusion method; conditions: for zone of inhibition at 2000 µg/mL: MTCC 1652, 24 h, read-out: DIZ; in short: as §1
Pseudomonas aeruginosa [4] = assay: Antibacterial activity against Pseudomonas aeruginosa MTCC 741 at 2 mg/ml after 24 hrs by agar well diffusion method; conditions: for zone of inhibition at 2000 µg/mL: MTCC 741, 24 h, read-out: DIZ; in short: as §1
Staphylococcus aureus [5] = assay: Antibacterial activity against Staphylococcus aureus MTCC 96 after 24 hrs by agar well diffusion method; conditions: MTCC 96, 24 h
In short: (§2)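 MIC by modified agar well diffusion. Two-fold serial dilutions (DMSO stock diluted in sterile distilled water), range 256 to 0.5, placed in wells in triplicate. Agar was pre-seeded with 100 standardized inoculum at 10⁶ cfu/mL. Incubated aerobically at 37 °C for 24 h. MIC taken as lowest concentration giving a clear zone, i.e. complete growth inhibition.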

Bacillus subtilis [6] = assay: Antibacterial activity against Bacillus subtilis MTCC 121 after 24 hrs by agar well diffusion method; conditions: MTCC 121, 24 h; in short: as §2
Escherichia coli [7] = assay: Antibacterial activity against Escherichia coli MTCC 1652 after 24 hrs by agar well diffusion method; conditions: MTCC 1652, 24 h; in short: as §2
Pseudomonas aeruginosa [8] = assay: Antibacterial activity against Pseudomonas aeruginosa MTCC 741 after 24 hrs by agar well diffusion method; conditions: MTCC 741, 24 h; in short: as §2
Aspergillus niger = assay: Antifungal activity against Aspergillus niger assessed as inhibition of mycelial growth at 4 mg/ml after 7 days; conditions: 168 h, read-out: GI
In short: (§3)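 Poisoned food method. Molds grown on Sabouraud dextrose agar at 25 °C for 7 days to provide inocula. Molten SDA (45 °C) dosed with compound at 4.0 mg/mL in DMSO, then solidified. 8 mm fungal plugs from colony margins placed centrally. Incubated 25 °C for 7 days, in triplicate. % mycelial growth inhibition calculated from colony diameters versus DMSO control. Fluconazole served as positive control.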

Aspergillus flavus = assay: Antifungal activity against Aspergillus flavus assessed as inhibition of mycelial growth at 4 mg/ml after 7 days; conditions: 168 h, read-out: GI; in short: as §3
Penicillium sp. = assay: Antifungal activity against Penicillium sp. assessed as inhibition of mycelial growth at 4 mg/ml after 7 days; conditions: 168 h, read-out: GI; in short: as §3

Compound	zone of inhibition at 2000 µg/mL (Staphylococcus aureus [1]) [mm]	zone of inhibition at 2000 µg/mL (Bacillus subtilis [2]) [mm]	zone of inhibition at 2000 µg/mL (Escherichia coli [3]) [mm]	zone of inhibition at 2000 µg/mL (Pseudomonas aeruginosa [4]) [mm]	MIC (Staphylococcus aureus [5]) [mg/L]	MIC (Bacillus subtilis [6]) [mg/L]	MIC (Escherichia coli [7]) [mg/L]	MIC (Pseudomonas aeruginosa [8]) [mg/L]	inhibition of growth at 4000 µg/mL (Aspergillus niger) [%]	inhibition of growth at 4000 µg/mL (Aspergillus flavus) [%]	inhibition of growth at 4000 µg/mL (Penicillium sp.) [%]	diameter of the inhibition zone (DIZ) (Escherichia coli [3])	diameter of the inhibition zone (DIZ) (Pseudomonas aeruginosa [4])
CCCc1nnc2n1N=C1c3ccccc3CC1S2 (configuration not stated)	27.3	25	19.3	18.6	8 (≈ 29.6 µM)	16 (≈ 59.2 µM)	64 (≈ 237 µM)	64 (≈ 237 µM)	55.5	52.5	53.3		
CCCc1nnc2sc3cc4c(C)cccc4c-3nn12	16.3	18.6	15.6	14.3	128 (≈ 453 µM)	64 (≈ 227 µM)	128 (≈ 453 µM)	256 (≈ 907 µM)	68.8	65.5	65.5		
Cc1cccc2c3nn4c(-c5ccccc5)nnc4sc-3cc12	18.6	22.6	15.6	15.3	64 (≈ 202 µM)	32 (≈ 101 µM)	128 (≈ 405 µM)	128 (≈ 405 µM)	55.5	51.1	48.8		
CCc1nnc2sc3cc4c(C)cccc4c-3nn12	21.6	23	19.3	17.3	32 (≈ 119 µM)	32 (≈ 119 µM)	64 (≈ 238 µM)	64 (≈ 238 µM)	65.5	62.5	63.3		
CCc1nnc2n1N=C1c3cccc(C)c3CC1S2 (configuration not stated)	26.6	28	21	19.3	8 (≈ 29.6 µM)	4 (≈ 14.8 µM)	32 (≈ 118 µM)	32 (≈ 118 µM)	64.4	63.3	65.5		
Cc1nnc2sc3cc4ccccc4c-3nn12	14.6	15.3			256 (≈ 1070 µM)	256 (≈ 1070 µM)			50	48.8	52.5	inactive	inactive
CCc1nnc2sc3cc4ccccc4c-3nn12	16.3	17.6			128 (≈ 503 µM)	128 (≈ 503 µM)			48.8	45.5	50	inactive	inactive
Cc1cccc2c3nn4c(C)nnc4sc-3cc12	20.3	18.6	18.6	15.6	64 (≈ 252 µM)	64 (≈ 252 µM)	64 (≈ 252 µM)	128 (≈ 503 µM)	53.3	50	51.1		
c1ccc2c3nn4cnnc4sc-3cc2c1	14.3	16			256 (≈ 1130 µM)	128 (≈ 566 µM)			53.3	50	51.1	inactive	inactive
Cc1cccc2c1CC1Sc3nnc(C(C)C)n3N=C21 (configuration not stated)	28.6	27	21.6	20.3	4 (≈ 14.1 µM)	8 (≈ 28.1 µM)	32 (≈ 113 µM)	32 (≈ 113 µM)	63.3	61.1	65.5		
Cc1cccc2c3nn4c(C(C)C)nnc4sc-3cc12	17.6	19.3	15	14.6	128 (≈ 453 µM)	64 (≈ 227 µM)	128 (≈ 453 µM)	256 (≈ 907 µM)	65.5	61.1	63.3		
c1ccc2c(c1)CC1Sc3nncn3N=C21 (configuration not stated)	15.3	17.6			128 (≈ 561 µM)	128 (≈ 561 µM)			51.1	52.5	51.1	inactive	inactive
Cc1cccc2c3nn4cnnc4sc-3cc12	25.3	28.6	20.6	18.3	16 (≈ 66.6 µM)	4 (≈ 16.6 µM)	64 (≈ 266 µM)	128 (≈ 533 µM)	71.1	68.8	66.6		
c1ccc(-c2nnc3sc4cc5ccccc5c-4nn23)cc1	14.6	15			256 (≈ 847 µM)	256 (≈ 847 µM)			45.5	48.8	51.1	inactive	inactive
Cc1cccc2c1CC1Sc3nncn3N=C21 (configuration not stated)	26.3	30.6	22.3	20.3	8 (≈ 33 µM)	2 (≈ 8.25 µM)	32 (≈ 132 µM)	32 (≈ 132 µM)	63.3	65.5	62.5		
CCc1nnc2n1N=C1c3ccccc3CC1S2 (configuration not stated)	25.3	21.6	18.3	16	16 (≈ 62.4 µM)	32 (≈ 125 µM)	64 (≈ 250 µM)	128 (≈ 499 µM)	58.8	55.5	57.7		
c1ccc(-c2nnc3n2N=C2c4ccccc4CC2S3)cc1 (configuration not stated)	20.6	16.3	18.3	14.6	64 (≈ 210 µM)	128 (≈ 421 µM)	64 (≈ 210 µM)	256 (≈ 841 µM)	51.1	48.8	50		
CC(C)c1nnc2sc3cc4ccccc4c-3nn12	15.6	17.3			128 (≈ 477 µM)	128 (≈ 477 µM)			48.8	50	44.4	inactive	inactive
CCCc1nnc2n1N=C1c3cccc(C)c3CC1S2 (configuration not stated)	25.3	21.6	19.3	17.6	16 (≈ 56.3 µM)	32 (≈ 113 µM)	64 (≈ 225 µM)	64 (≈ 225 µM)	58.8	55.5	61.1		
O=C(O)c1cn(C2CC2)c2cc(N3CCNCC3)c(F)cc2c1=O [CIPROFLOXACIN]	26.6	24		22	5 (≈ 15.1 µM)	5 (≈ 15.1 µM)	5 (≈ 15.1 µM)	5 (≈ 15.1 µM)					
CCCc1nnc2sc3cc4ccccc4c-3nn12	25.6	24.3	18.6	16.3	16 (≈ 59.6 µM)	16 (≈ 59.6 µM)	64 (≈ 238 µM)	128 (≈ 477 µM)	51.1	48.8	47.7		
OC(Cn1cncn1)(Cn1cncn1)c1ccc(F)cc1F [FLUCONAZOLE]									81.1	77.7	83.3		
Cc1nnc2n1N=C1c3ccccc3CC1S2 (configuration not stated)	14.6	16.3			256 (≈ 1060 µM)	128 (≈ 528 µM)			53.3	51.1	55.5	inactive	inactive
